Bioassay records: PubChem, several laboratories
UCH37 inh: inhibitors of human deubiquitinating enzyme UCH37; actives 0.33% (n = 330,000); purified proteasome/UCH37, Ub-AMC cleavage fluorescence; inhibition, % (concentration not given with the values);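 active means mean inhibition over replicate wells above about 20%, limit read from the data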
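assay system = human UCH37 enzyme supplied as purified proteasome complex | amount = proteasome at 0.15 nM in the dispensed enzyme solution | schedule = 30 min compound-proteasome preincubation then 25 min substrate reaction, room temperature | measured by = fluorescence, ex 355 nm, em 460 nm | benchmarks = no-proteasome wells (full inhibition) and compound-free wells (no inhibition)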
Neddylation inh: blocks human cullin neddylation. P61081+Q13564. TR-FRET cullin neddylation, biochemical. inhibition, % at 25 µM. actives 0.58% (n = 360,000); in the data active means inhibition above about 36%
Fh CTSL1 inh: cathepsin L1 inhibition, PFM18AAP counter-screen; recombinant F. hepatica cathepsin L1, Z-Leu-Arg-MCA fluorescence; inhibition, % at 5.96 µM; actives 0.49% (n = 300,000); AID 1906;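 active means inhibition above the mean of all tested compounds plus 3 SD, set per screening campaign, cut at about 17% in these data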
SUMO HTRF inh: SUMOylation inhibition | actives 0.36% (n = 290,000) | AID 2006 | HTRF SUMOylation assay, SAE1/SAE2 + UBC9, in vitro | inhibition, % at 35 µM; in the data active means inhibition above about 50%, passing the limit was not always enough
A number is an active result. This is a sample that favours compounds with a hit; in the whole collection about 1.4% have one here.

What do the screens show for `CCN(C(=O)COC(=O)c1cc2ccccc2cc1OC)c1c(N)n(Cc2ccccc2)c(=O)[nH]c1=O`?
UCH37 inh: inactive; Neddylation inh: 55.8

What do the screens show for `Cc1cccc(C)c1OCc1nnc(SCC(=O)NCc2ccccc2)o1`?
UCH37 inh: inactive; Neddylation inh: inactive; Fh CTSL1 inh: 21; SUMO HTRF inh: inactive

Results for CCCCC(=NNC(=O)c1ccc(Br)o1)c1ccccc1 ?
UCH37 inh: inactive

What do the screens show for `NC(COc1ccc(Cl)cc1Cl)=NO`?
UCH37 inh: inactive

What do the screens show for `COc1ccc(-c2ccc3c(N)c(C(=O)NC(C)C)sc3n2)cc1OC`?
Neddylation inh: 39.0; Fh CTSL1 inh: inactive; SUMO HTRF inh: inactive

What do the screens show for `COc1cc2c(cc1OC)C(c1ccccc1)N(C(=O)CCl)CC2` (stereo not given)?
UCH37 inh: inactive; Neddylation inh: inactive; Fh CTSL1 inh: 31; SUMO HTRF inh: inactive

How did CCCCC/C=C\C/C=C\C/C=C\C/C=C\CCCC(=O)O do in these assays?
Fh CTSL1 inh: 22

How did Cc1cc(C)c(S(=O)(=O)N=C2C=C(Sc3ncn[nH]3)C(=O)c3ccccc32)cc1C do in these assays?
UCH37 inh: 30.7

What do the screens show for `CCOc1ccc(-c2nc3scc(-c4cccs4)c3c(=O)[nH]2)cc1`?
UCH37 inh: inactive; Neddylation inh: 40; Fh CTSL1 inh: inactive; SUMO HTRF inh: inactive

What do the screens show for `CC(=NO)C(C)/[N+]([O-])=C/c1nc(C)c(C)n1O` (stereo not given)?
UCH37 inh: inactive

What do the screens show for `CCOC(=O)c1cc(OC)c2cccc(CN3CCC(C)(C(=O)NCCOC)C3)c2c1` (stereo not given)?
Neddylation inh: 50

How did CC1(C)N([O-])c2cc([N+](=O)[O-])ccc2[N+]1=O do in these assays?
UCH37 inh: 57; Fh CTSL1 inh: inactive; SUMO HTRF inh: inactive

What do the screens show for `C=CCc1c(C)c(C#N)c2nc3ccccc3n2c1NCCN(C)C`?
UCH37 inh: inactive; Neddylation inh: 42.9; Fh CTSL1 inh: inactive; SUMO HTRF inh: inactive

How did CC(=NNC(=O)CCC(=O)NCc1ccccc1)c1ccco1 do in these assays?
UCH37 inh: inactive

How did Cc1n[nH]c(=S)n1N=Cc1ccccc1 do in these assays?
UCH37 inh: inactive

Results for CCN(CC)c1ccc(/C=N/NC(=O)c2cccc(N3CCCC3=O)c2)cc1 ?
Neddylation inh: 57.5; Fh CTSL1 inh: inactive; SUMO HTRF inh: inactive

Results for CC(C)Oc1ccc(CCC(=O)NN=Cc2ccc3c(c2)OCO3)cc1 ?
UCH37 inh: inactive

What do the screens show for `COc1ccc(Nc2ccc3c(c2)=NC2(CCCCC2)[N+]=3[O-])cc1`?
UCH37 inh: inactive; Neddylation inh: inactive; Fh CTSL1 inh: inactive; SUMO HTRF inh: inactive

What do the screens show for `NC(=S)N/N=C/c1cccc(/C=N/NC(N)=S)c1`?
Neddylation inh: inactive; Fh CTSL1 inh: 18.1; SUMO HTRF inh: inactive

Results for O=C(CCl)Nc1cccc(Oc2ccccc2)c1 ?
UCH37 inh: inactive; Neddylation inh: inactive; Fh CTSL1 inh: 43; SUMO HTRF inh: inactive

What do the screens show for `COC(=O)c1ccc2c(c1O)C(=O)c1ccccc1C2=O`?
UCH37 inh: inactive; Neddylation inh: inactive; Fh CTSL1 inh: 26; SUMO HTRF inh: inactive

Results for O=C(O)COc1ccccc1C=NNC(=O)CSc1nc2ccccc2n1Cc1ccc(Cl)cc1 ?
UCH37 inh: inactive

Results for CN(C)c1ccc(NC(=O)Nc2cccc3ccccc23)cc1 ?
UCH37 inh: inactive; Neddylation inh: inactive; Fh CTSL1 inh: inactive; SUMO HTRF inh: inactive

How did O=C1C2C3C=CC(C3)C2C(=O)N1c1ccc2ccccc2n1 (stereo not given) do in these assays?
UCH37 inh: 32; Neddylation inh: inactive; Fh CTSL1 inh: inactive; SUMO HTRF inh: inactive

How did CC(C)(C)N1C(=O)Cc2c1nc(N)c1c(N)nc(N3CCCCC3CO)c(C#N)c21 (stereo not given) do in these assays?
UCH37 inh: inactive; Neddylation inh: inactive; Fh CTSL1 inh: 105; SUMO HTRF inh: 100

Results for COc1ccc(-c2cc(C(F)(F)F)c(C#N)c(=O)[nH]2)cc1 ?
UCH37 inh: inactive; Fh CTSL1 inh: inactive; SUMO HTRF inh: inactive

What do the screens show for `Cn1cc(/C=C2/SC(=O)N(CC(=O)Nc3ccc4c(c3)OCO4)C2=O)c2ccccc21`?
UCH37 inh: inactive; Neddylation inh: inactive; Fh CTSL1 inh: inactive; SUMO HTRF inh: inactive

What do the screens show for `COc1ccccc1C(=O)NC(=S)/C=C1/N(C)c2ccccc2C1(C)C`?
UCH37 inh: inactive; Neddylation inh: inactive; Fh CTSL1 inh: 19; SUMO HTRF inh: inactive

How did CCOC(=O)c1ccc(-c2ccc(C=NNC(=O)c3cncc(Br)c3)o2)cc1 do in these assays?
UCH37 inh: inactive

What do the screens show for `CCOc1ccc(OCC)c(NC(=O)C2CCN(c3nn4c(=O)cc(C)nc4s3)CC2)c1`?
UCH37 inh: 23.2; Neddylation inh: inactive; Fh CTSL1 inh: inactive; SUMO HTRF inh: inactive

Results for CCc1ccc(S(=O)(=O)/N=C2/C=C(Sc3ncn[nH]3)C(=O)c3ccccc32)cc1 ?
Neddylation inh: inactive; Fh CTSL1 inh: 100.3; SUMO HTRF inh: 92.1

Results for Cn1nccc1NC(=O)Nc1cccc(Cl)c1 ?
UCH37 inh: inactive; Neddylation inh: inactive; Fh CTSL1 inh: inactive; SUMO HTRF inh: 58.7

Results for CC(NC(=O)CCl)c1ccc(Cl)c(Cl)c1 (stereo not given) ?
Neddylation inh: inactive; Fh CTSL1 inh: 23; SUMO HTRF inh: inactive

How did COc1ccccc1C=NNC(=O)c1cccc(NC(=O)c2ccccc2C)c1 do in these assays?
UCH37 inh: inactive

How did Cc1sc(NC(=O)CCl)c(C(=O)c2ccccc2)c1C do in these assays?
UCH37 inh: inactive; Neddylation inh: inactive; Fh CTSL1 inh: 53.1; SUMO HTRF inh: inactive

Results for CC(=NNC(=O)CCCNc1cccc(C)c1)c1ccncc1 ?
UCH37 inh: inactive

What do the screens show for `O=C(NCc1ccco1)/C(=C/c1ccco1)NC(=O)c1ccco1`?
UCH37 inh: inactive; Neddylation inh: inactive; Fh CTSL1 inh: 19; SUMO HTRF inh: inactive

What do the screens show for `CC(/C=C/c1ccco1)=NNC(=O)CNc1ccccc1C`?
UCH37 inh: inactive

Results for CCOc1ccc(-c2c(C(=O)NN=Cc3ccc(C)cc3)nnn2-c2nonc2N)cc1 ?
UCH37 inh: inactive

What do the screens show for `Cc1ccc(S(=O)(=O)Oc2ccccc2C=NNc2ccc(C(=O)O)cc2)cc1`?
UCH37 inh: inactive

Results for CCOC(=O)c1sc(=NC(=O)c2ccc(F)cc2)n(C)c1C ?
UCH37 inh: inactive; Neddylation inh: inactive; Fh CTSL1 inh: inactive; SUMO HTRF inh: inactive

What do the screens show for `Cc1ccc[n+](CC(=O)/C=C2\N(C)c3ccccc3C2(C)C)c1`?
UCH37 inh: 20.4; Neddylation inh: inactive; Fh CTSL1 inh: inactive; SUMO HTRF inh: inactive

How did N#Cc1c(=O)c2nc(NCc3ccccc3)ncc2n2ccccc12 do in these assays?
UCH37 inh: inactive; Fh CTSL1 inh: inactive; SUMO HTRF inh: 51

What do the screens show for `Cc1ccc2oc(-c3ccc(C)c(NC(=O)Cc4cccs4)c3)nc2c1`?
UCH37 inh: inactive; Neddylation inh: inactive; Fh CTSL1 inh: inactive; SUMO HTRF inh: 56
